The values below come from ChEMBL document CHEMBL1125241, “Structure-activity relationship of quinazolinedione inhibitors of calcium-independent phosphodiesterase” (J Med Chem, 1991).

The nature of assay [1]: Inhibition of phosphodiesterase 4 from guinea pig lung. Details: species or system Cavia porcellus. An outline of the steps: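 Guinea pig lung was homogenized in Bistris buffer (pH 6.5) with 50 μM final PMSF and centrifuged at 12000g at 4 °C. The supernatant went onto DEAE-Sepharose and was eluted with a 0.05–1.0 M sodium acetate gradient, pooling rolipram-sensitive fractions. The assay used 50 mM Tris/10 mM MgCl₂ (pH 7.5) and 1 μM final [³H]cAMP, with compound added in 4% DMSO, for 10 min at 37 °C. Reaction was stopped by boiling; [³H]5'-AMP was separated on boronate gel and counted. IC₅₀ came from 4 log concentrations, each in triplicate.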

The species entered for assay [2] is Mus musculus. Briefly: Inhibition of reserpine-induced hypothermia in mice by peroral dose. The assay is classed as functional. To be noted: po, read-out: MED. An outline of the steps: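 Mice were housed at 18–20 °C, given reserpine 2 mg/kg sc, and kept there 18 h. Rectal temperature was then taken, followed by saline or drug po. Temperatures were re-measured, typically at 0.5, 1.0, 2.0 and 14 h. The value is the minimal effective dose (mg/kg po) that inhibits hypothermia.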

The species named for assay [3] is Mus musculus. Briefly: Inhibition of immobility in mouse forced swim test by peroral dose. The conditions noted are these: po, read-out: MED. The assay is classed as functional. An outline of the steps: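 Compounds were dissolved in saline and given po to mice at 1 mL/100 g. One hour later, mice were put in 1-L beakers of water at 22–24 °C, deep enough that tails could not touch the bottom. Observation followed a 2-min habituation.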

In assay [4] the test system is Rattus norvegicus. Briefly: Percentage inhibition of carrageenan-induced rat foot edema at a dose of […] when administered perorally (po). The assay is classed as functional. To be noted: dose 3.2 mg/kg. For orientation: In the carrageenan paw model, swelling and tenderness develop within hours.
Assay [5] has as its system Rattus norvegicus. Briefly: Percentage inhibition of carrageenan-induced rat foot edema at a dose of 32 mg/kg when administered perorally (po). The class given is functional. An outline of the steps: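 Rats were dosed po, and 1 h later 0.05 mL of 2-week-old 1% carrageenan in distilled water was injected into the plantar tissue. Paw volume was measured immediately and 3 h after injection. The increase in foot volume was the individual response.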

For `CCn1c(=O)c2cccnc2n(-c2cccc(C(=O)OC)c2)c1=O`, in assay [1], the IC50 – broadly, the concentration needed to halve the response being measured – came to 25.9 µM.
`COC(=O)c1cccc(-n2c(=O)n(CC3CC4CCC3C4)c(=O)c3cccnc32)c1` (stereo not drawn) registered an IC50 in assay [1] of 0.89 µM. In addition, the minimal effective dose in the assay filed under Mus musculus [2] turned out to be 1 µg/kg; in the assay filed under Mus musculus [3], 1000 µg/kg.
In turn, `CNC(=O)c1cccc(-n2c(=O)n(Cc3ccccc3)c(=O)c3ccccc32)c1` had an IC50 in assay [1] of 21.4 µM.
In assay [1], `CCn1c(=O)c2ccccc2n(-c2cccc([N+](=O)[O-])c2)c1=O` [NITRAQUAZONE] displayed an IC50 of 11.4 µM. Moreover, the minimal effective dose in the assay filed under Mus musculus [2] was 1 µg/kg; in the assay listed under Mus musculus [3] it was 3200 µg/kg. Also, the inhibition in vivo (usually the relative decrease from the control value, in per cent) at […] with Rattus norvegicus [4] worked out at 43%.
Turning to `COC(=O)c1cccc(-n2c(=O)n(Cc3ccccc3)c(=O)c3cccnc32)c1`, the minimal effective dose in the assay listed under Mus musculus [2] and in the assay listed under Mus musculus [3] was 10 µg/kg each time. This compound also gave an inhibition in vivo at […] in the assay on Rattus norvegicus [4] of 50%.
`CCn1c(=O)c2ccccc2n(-c2cccc(C(=O)OC)c2)c1=O` registered an IC50 in assay [1] of 3.8 µM. Besides, in the assay on Rattus norvegicus [5], testing at 32 mg/kg gave an inhibition in vivo of 19%.
In assay [1], `COC(=O)c1cccc(-n2c(=O)n(CC3CCCC3)c(=O)c3cccnc32)c1` came in with an IC50 of 1.52 µM. Also, the results for the minimal effective dose in the assay filed under Mus musculus [2] and in the assay listed under Mus musculus [3] were 3 µg/kg and 1000 µg/kg, respectively.
Take `COC(=O)c1cccc(-n2c(=O)[nH]c(=O)c3ccccc32)c1`: in assay [1], the concentration for half-maximal inhibition (IC50) is greater than 100 µM. The minimal effective dose in the assay listed under Mus musculus [2] was less than 320 µg/kg. The compound also showed an inhibition in vivo at 32 mg/kg with Rattus norvegicus [5] of 5%.
As to `COC(=O)c1cccc(-n2c(=O)n(Cc3ccccc3)c(=O)c3ccccc32)c1`, in assay [1], the IC50 came out at 0.23 µM. Moreover, the minimal effective dose in the assay filed under Mus musculus [2] is 100 µg/kg; in the assay filed under Mus musculus [3] it was greater than 32000 µg/kg. Besides, the inhibition in vivo at 32 mg/kg in the assay with Rattus norvegicus [5] is 25%.
In turn, `COc1ccc(C2CNC(=O)C2)cc1OC1CCCC1` (stereo not drawn) [ROLIPRAM] yielded an IC50 in assay [1] of 0.59 µM. The values for the minimal effective dose in the assay filed under Mus musculus [2] and in the assay filed under Mus musculus [3] were 0.03 µg/kg and 1780 µg/kg, respectively. The compound further came in with an inhibition in vivo at 32 mg/kg in the assay on Rattus norvegicus [5] of 41%.
